The source made the active and inactive calls. The rule behind the calls is not given here.
What follows are compounds tested on CA46 (assay: Growth inhibition of c-myc NHE III1-deficient human CA46 cell line at 2.5 to 10 uM after 4 days by cell counting).
Type: functional, cell-based
Outline: (§1)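 Cells seeded at 1.0×10^5 per well and exposed to ligand (2.5, 5 or 10 μM) or 0.1% DMSO for 4 days. Cell counts and viability taken daily; three repeats per point.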

Structure (SMILES) | growth inhibition (GI)
COc1cc2c(cc1OC)-c1c(cc3c(OCCCN4CCCCC4)c(OC)ccc3[n+]1C)CC2 | inactive

The compounds below were run on Nucleic Acid (assay: Binding affinity to duplex DNA F10T assessed as change in melting temperature at 2 uM by FRET-melting assay).
Type: nucleic-acid assay
Outline: (§2)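 FRET melting of 0.2 μM dual-labelled oligo (FPu18T, FAM/TAMRA c-myc G-quadruplex; or F10T, HEG-linked hairpin duplex) in 10 mM Tris-HCl pH 7.2, 0.2 mM KCl, with or without 2 μM ligand. Excitation 470 nm, emission 530 nm, read every 1 °C from 37–99 °C after 30 s hold. ΔTm = Tm(DNA+ligand) − Tm(DNA); mean ± SD of at least three runs.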

ΔTm [°C] | Structure (SMILES)
1.1 | COc1ccc2c(cc3c([n+]2C)-c2cc4c(cc2CC3)OCO4)c1OCCCN1CCCC1
0.9 | COc1ccc2c(cc3c([n+]2C)-c2cc4c(cc2CC3)OCO4)c1OCCCNC1CCCCC1
0.5 | COc1ccc2c(cc3c([n+]2C)-c2cc4c(cc2CC3)OCO4)c1OCCCN1CCN(C)CC1
1 | COc1ccc2nc3c(cc2c1OCCN1CCCC1)CCc1cc2c(cc1-3)OCO2
1 | COc1cc2c(cc1OC)-c1nc3ccc(OC)c(OCCCN4CCCCC4)c3cc1CC2
0.8 | COc1cc2c(cc1OC)-c1c(cc3c(OCCCN4CCCCC4)c(OC)ccc3[n+]1C)CC2

Each compound was assayed against Nucleic Acid (assay: Binding affinity to immobilised c-myc quadruplex DNA G4 by SPR assay).
Type: nucleic-acid assay
Outline: (§3)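 SPR: biotinylated DNA captured (~1000 RU) on GLH chip, blank reference cell. Running buffer 50 mM Tris-HCl pH 7.2, 100 mM KCl. Ligand at 0.3125–10 μM injected at 100 μL/min, 400 s association and 400 s dissociation, 25 °C; NaOH regeneration. KD by equilibrium analysis; mean ± SD of at least two runs.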

Kd [nM] | Structure (SMILES)
400 | COc1ccc2c(cc3c([n+]2C)-c2cc4c(cc2CC3)OCO4)c1OCCCN1CCCC1
1200 | COc1ccc2c(cc3c([n+]2C)-c2cc4c(cc2CC3)OCO4)c1OCCCNC1CCCCC1
800 | COc1ccc2c(cc3c([n+]2C)-c2cc4c(cc2CC3)OCO4)c1OCCCN1CCN(C)CC1
1400 | COc1ccc2nc3c(cc2c1OCCN1CCCC1)CCc1cc2c(cc1-3)OCO2
2800 | COc1cc2c(cc1OC)-c1nc3ccc(OC)c(OCCCN4CCCCC4)c3cc1CC2
600 | COc1cc2c(cc1OC)-c1c(cc3c(OCCCN4CCCCC4)c(OC)ccc3[n+]1C)CC2

These compounds were tested on Nucleic Acid (assay: Binding affinity to c-myc quadruplex DNA FPu18T assessed as change in melting temperature at 2 uM by FRET-melting assay in the presence of excess of ds26 duplex DNA).
Type: nucleic-acid assay
Outline: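 Competition FRET melting: 0.2 μM FPu18T with 2 μM ligand in 10 mM Tris-HCl pH 7.2, 0.2 mM KCl, plus varying amounts of unlabelled self-complementary ds26 duplex as competitor. Fluorescence at 470/530 nm recorded per 1 °C step over 37–99 °C.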

Activity | Structure (SMILES)
Active | COc1ccc2c(cc3c([n+]2C)-c2cc4c(cc2CC3)OCO4)c1OCCCN1CCCC1
Active | COc1ccc2c(cc3c([n+]2C)-c2cc4c(cc2CC3)OCO4)c1OCCCNC1CCCCC1
Active | COc1ccc2c(cc3c([n+]2C)-c2cc4c(cc2CC3)OCO4)c1OCCCN1CCN(C)CC1
Active | COc1ccc2nc3c(cc2c1OCCN1CCCC1)CCc1cc2c(cc1-3)OCO2
Active | COc1cc2c(cc1OC)-c1nc3ccc(OC)c(OCCCN4CCCCC4)c3cc1CC2
Active | COc1cc2c(cc1OC)-c1c(cc3c(OCCCN4CCCCC4)c(OC)ccc3[n+]1C)CC2

What follows are compounds tested on Ramos (assay: Growth inhibition of human Ramos cell line expressing c-myc NHE III1 after 4 days by cell counting).
Type: functional, cell-based
Outline: as §1

Structure (SMILES) | growth inhibition (GI)
COc1cc2c(cc1OC)-c1c(cc3c(OCCCN4CCCCC4)c(OC)ccc3[n+]1C)CC2 | Dose-dependent effect

What follows are compounds tested on Nucleic Acid (assay: Binding affinity to c-myc quadruplex DNA Pu27 assessed as conformational change up to 10 uM by circular dichroism in the absence of 100 mM K+).
Type: nucleic-acid assay
Outline: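 K+-free CD: 1 μM Pu27 in 10 mM Tris-HCl pH 7.2 with ligand at 0, 3, 5 or 10 μM, co-annealed (95 °C 5 min, slow cool, 4 °C overnight). Spectra recorded at 25 °C over 230–430 nm, 1 cm cell, two scans averaged, buffer baseline subtracted.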

Activity | Structure (SMILES)
Active | COc1ccc2c(cc3c([n+]2C)-c2cc4c(cc2CC3)OCO4)c1OCCCN1CCCC1
Active | COc1ccc2c(cc3c([n+]2C)-c2cc4c(cc2CC3)OCO4)c1OCCCNC1CCCCC1
Active | COc1ccc2c(cc3c([n+]2C)-c2cc4c(cc2CC3)OCO4)c1OCCCN1CCN(C)CC1
Active | COc1ccc2nc3c(cc2c1OCCN1CCCC1)CCc1cc2c(cc1-3)OCO2
Active | COc1cc2c(cc1OC)-c1nc3ccc(OC)c(OCCCN4CCCCC4)c3cc1CC2
Active | COc1cc2c(cc1OC)-c1c(cc3c(OCCCN4CCCCC4)c(OC)ccc3[n+]1C)CC2

What follows are compounds tested on Nucleic Acid (assay: Binding affinity to immobilised duplex DNA up to 10 uM by SPR assay).
Type: nucleic-acid assay
Outline: as §3

Activity | Structure (SMILES)
inactive | COc1ccc2c(cc3c([n+]2C)-c2cc4c(cc2CC3)OCO4)c1OCCCN1CCCC1
inactive | COc1ccc2c(cc3c([n+]2C)-c2cc4c(cc2CC3)OCO4)c1OCCCNC1CCCCC1
inactive | COc1ccc2c(cc3c([n+]2C)-c2cc4c(cc2CC3)OCO4)c1OCCCN1CCN(C)CC1
inactive | COc1ccc2nc3c(cc2c1OCCN1CCCC1)CCc1cc2c(cc1-3)OCO2
inactive | COc1cc2c(cc1OC)-c1nc3ccc(OC)c(OCCCN4CCCCC4)c3cc1CC2
inactive | COc1cc2c(cc1OC)-c1c(cc3c(OCCCN4CCCCC4)c(OC)ccc3[n+]1C)CC2

The compounds below were run on Nucleic Acid (assay: Binding affinity to c-myc quadruplex DNA Pu27 assessed as conformational change up to 10 uM by circular dichroism in the presence of 100 mM K+).
Type: nucleic-acid assay
Outline: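 CD titration of 1 μM Pu27, annealed (95 °C 5 min, slow cool, 4 °C overnight) in 10 mM Tris-HCl pH 7.2, 100 mM KCl. Ligand added stepwise (0.5–10 eq.) at 25 °C, ≥10 min equilibration per addition. Spectra 230–430 nm, 1 cm cell, average of two scans, buffer baseline subtracted.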

Activity | Structure (SMILES)
Active | COc1ccc2c(cc3c([n+]2C)-c2cc4c(cc2CC3)OCO4)c1OCCCN1CCCC1
Active | COc1ccc2c(cc3c([n+]2C)-c2cc4c(cc2CC3)OCO4)c1OCCCNC1CCCCC1
Active | COc1ccc2c(cc3c([n+]2C)-c2cc4c(cc2CC3)OCO4)c1OCCCN1CCN(C)CC1
Active | COc1ccc2nc3c(cc2c1OCCN1CCCC1)CCc1cc2c(cc1-3)OCO2
Active | COc1cc2c(cc1OC)-c1nc3ccc(OC)c(OCCCN4CCCCC4)c3cc1CC2
Active | COc1cc2c(cc1OC)-c1c(cc3c(OCCCN4CCCCC4)c(OC)ccc3[n+]1C)CC2

The compounds below were run on CA46 (assay: Down-regulation of c-myc gene expression in human CA46 cells at 0.5 to 5 uM after 4 days by RT-PCR analysis).
Type: functional, cell-based
Outline: (§4)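 Cells given ligand at 0.5, 1, 2.5 or 5 μM for 4 days. Total RNA (TRIpure) 2 μg reverse-transcribed with oligo dT18/M-MLV (42 °C 1 h). c-myc and β-actin amplified by PCR, run on 1% agarose; c-myc normalized to β-actin.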

Structure (SMILES) | Activity
COc1cc2c(cc1OC)-c1c(cc3c(OCCCN4CCCCC4)c(OC)ccc3[n+]1C)CC2 | inactive

Each compound was assayed against Nucleic Acid (assay: Binding affinity to c-myc quadruplex DNA Pu27 assessed as inhibition of c-myc amplification by PCR-stop assay).
Type: nucleic-acid assay
Outline: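 Pu27 template with partly complementary primer, 10 μM each, […], 2.5 U Taq and ligand at 1, 5, 10 or 25 μM (one series 50 μM). Cycling: 94 °C 2 min, then 30 × (94 °C, 58 °C, 72 °C, 30 s each). Products run on 16% native PAGE, GelRed stain; IC50 for 50% loss of amplification.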

IC50 [nM] | Structure (SMILES)
5300 | COc1ccc2c(cc3c([n+]2C)-c2cc4c(cc2CC3)OCO4)c1OCCCN1CCCC1
14000 | COc1ccc2c(cc3c([n+]2C)-c2cc4c(cc2CC3)OCO4)c1OCCCNC1CCCCC1
9500 | COc1ccc2c(cc3c([n+]2C)-c2cc4c(cc2CC3)OCO4)c1OCCCN1CCN(C)CC1
> 50000 | COc1ccc2nc3c(cc2c1OCCN1CCCC1)CCc1cc2c(cc1-3)OCO2
> 50000 | COc1cc2c(cc1OC)-c1nc3ccc(OC)c(OCCCN4CCCCC4)c3cc1CC2
5000 | COc1cc2c(cc1OC)-c1c(cc3c(OCCCN4CCCCC4)c(OC)ccc3[n+]1C)CC2

What follows are compounds tested on Nucleic Acid (assay: Binding affinity to c-myc quadruplex DNA FPu18T assessed as change in melting temperature at 2 uM by FRET-melting assay).
Type: nucleic-acid assay
Outline: as §2

ΔTm [°C] | Structure (SMILES)
22.2 | COc1ccc2c(cc3c([n+]2C)-c2cc4c(cc2CC3)OCO4)c1OCCCN1CCCC1
11.6 | COc1ccc2c(cc3c([n+]2C)-c2cc4c(cc2CC3)OCO4)c1OCCCNC1CCCCC1
19 | COc1ccc2c(cc3c([n+]2C)-c2cc4c(cc2CC3)OCO4)c1OCCCN1CCN(C)CC1
5.3 | COc1ccc2nc3c(cc2c1OCCN1CCCC1)CCc1cc2c(cc1-3)OCO2
11 | COc1cc2c(cc1OC)-c1nc3ccc(OC)c(OCCCN4CCCCC4)c3cc1CC2
23.2 | COc1cc2c(cc1OC)-c1c(cc3c(OCCCN4CCCCC4)c(OC)ccc3[n+]1C)CC2

These compounds were tested on Ramos (assay: Down-regulation of c-myc gene expression in human Ramos cells after 4 days by RT-PCR analysis).
Type: functional, cell-based
Outline: as §4

Structure (SMILES) | Activity
COc1cc2c(cc1OC)-c1c(cc3c(OCCCN4CCCCC4)c(OC)ccc3[n+]1C)CC2 | Dose-dependent effect

Source: ChEMBL document CHEMBL2034832, “12-N-Methylated 5,6-dihydrobenzo[c]acridine derivatives: a new class of highly selective ligands for c-myc G-quadruplex DNA” (Eur J Med Chem, 2012)
